bCat KO growth: primary screen for growth suppressors in beta-catenin knockout HCT116 cells (colon tumor, human); viability, % at 10 µM; AID 818, 2007; hit rate 1.5% among 140,000; HCT116 beta-catenin knockout viability, CellTiter-Glo, 60 h; stronger effect = lower value;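 active means viability at or under a set limit, the compound median less 4 SD, cut at about 6% in these data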
TNAP inh hi DEA: human TNAP enzyme inhibitors, primary screen, biochemical, luminescent, high phosphate acceptor level, uHTS. inhibition, % at 20 µM. purified TNAP, CDP-star luminescence, 1 M DEA. Alkaline phosphatase, tissue-nonspecific isozyme (Homo sapiens), P05186. AID 1135, 2008. hit rate 0.03% among 200,000;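 active means over 50% inhibition of tissue-nonspecific alkaline phosphatase at 20 µM in the single-dose screen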
Target sequence (P05186 whole entry, looked up): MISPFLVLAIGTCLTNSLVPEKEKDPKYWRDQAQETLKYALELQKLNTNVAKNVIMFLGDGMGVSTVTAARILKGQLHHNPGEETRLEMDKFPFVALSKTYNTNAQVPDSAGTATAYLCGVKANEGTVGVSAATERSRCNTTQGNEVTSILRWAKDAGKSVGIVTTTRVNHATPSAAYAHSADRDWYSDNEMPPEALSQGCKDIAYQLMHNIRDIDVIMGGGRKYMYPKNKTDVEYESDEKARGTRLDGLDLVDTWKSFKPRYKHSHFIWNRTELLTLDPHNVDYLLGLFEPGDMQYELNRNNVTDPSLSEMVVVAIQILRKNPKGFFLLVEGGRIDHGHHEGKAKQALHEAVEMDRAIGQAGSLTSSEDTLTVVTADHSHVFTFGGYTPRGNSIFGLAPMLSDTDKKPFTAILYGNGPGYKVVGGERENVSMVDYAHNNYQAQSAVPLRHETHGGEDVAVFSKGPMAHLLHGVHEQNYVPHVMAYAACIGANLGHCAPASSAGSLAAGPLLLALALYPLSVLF
L major viab: Leishmania major promastigote growth inhibition, primary screen. Leishmania major promastigotes, resazurin fluorescence viability. inhibition, % at 10 µM. hit rate 9% among 200,000. AID 1063, 2008; in the data active means inhibition above about 50%;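 further: promastigotes grown with compound for 44 hours at 28 °C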
TNAP act hi DEA: TNAP activators at high phosphate acceptor level, primary screen, biochemical, luminescence, uHTS | purified TNAP, CDP-star luminescence, 1 M DEA, 30 min; stronger effect = higher value; 0 = EDTA background, 1 = DMSO-only activity | activation factor at 20 µM | 200,000 tested, under 10 active;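 active means activation factor at least 2 at 20 µM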
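Assay system: human TNAP; Input: enzyme diluted 1/800 final; Reagent: CDP-star luminogenic substrate at 100 µM final; Timing: 30 min, room temperature; Signal: luminescence; Evaluation: TNAP activation factor scaled between EDTA and DMSO control wells.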
TNAP inh noacc: human TNAP enzyme inhibitors, primary screen, biochemical, luminescent, no phosphate acceptor, uHTS; inhibition, % at 20 µM; hit rate 0.26% among 200,000; AID 1012, 2008; purified TNAP, CDP-star luminescence, 30 min;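 active means tissue-nonspecific alkaline phosphatase inhibition above about 50% at 20 µM in the single-dose screen, limit read from the data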
HCT116 PTEN-null: growth suppression of PTEN-null HCT116, primary screen, cell-based, CellTiter-Glo; HCT116 PTEN-null viability, 60 h; stronger effect = lower value; AID 827, 2007; viability, % at 10 µM; hit rate 1.2% among 140,000;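 active means viability at or below a set limit, 4 SD under the median of all tested compounds, cut at about 3.7% in these data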;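 further: PTEN knockout HCT116 line with beta catenin targeted HCT116 as companion control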
A number is an active result; . = inactive; / = no result shown. In the library only some 9.6% were active in any assay of this set; here they are far more common.

SMILES | bCat KO growth | TNAP inh hi DEA | L major viab | TNAP act hi DEA | TNAP inh noacc | HCT116 PTEN-null
COc1ccc2nc(N3C(=O)/C(=C/c4ccc(Cl)cc4)NC3=S)sc2c1 | . | . | 60 | . | . | .
O=C(Nc1cccc(Cl)c1)NC1(C(=O)NCc2cccs2)CCCCC1 | . | . | 62.5 | . | . | .
COc1ccc(NC(=O)CSc2nc3ccccc3c(=O)n2CCCN2CCC(C)CC2)c(OC)c1 | / | . | 55.2 | . | . | /
O=C(COC(=O)CCS(=O)(=O)c1ccc(Cl)cc1)NCCc1ccc(Cl)cc1Cl | . | . | . | . | . | .
Cc1cc(C)c(NC(=O)c2ccc(CN3CCc4ccccc4C3)cc2)c(C)c1 | . | . | 73.5 | . | . | .
N#Cc1cc2c(nc1SCC(=O)Nc1sc3c(c1C#N)CCC3)CCCC2 | . | . | 55 | . | . | .
CCCCC(CC)C(=O)NCc1ccc(F)cc1 (stereo unspecified) | . | . | . | . | . | .
c1coc(CNc2nc(N3CCCCC3)nc3ccccc23)c1 | . | . | 96 | . | . | .
Cc1nn(-c2ccc(F)cc2)c(C)c1CN1CCN(CCC(C)C)C(CCO)C1 (stereo unspecified) | / | . | 55 | . | . | /
COc1cc2[nH]c(=O)n(C3CCCCC3)c(=O)c2cc1OC | . | . | 50 | . | . | .
Cc1sc2c3ccsc3ccc2[n+]1C | / | . | . | . | . | /
O=S(=O)(N/N=C\C=C\c1ccccc1)c1ccccc1 | / | / | 51 | / | / | /
O=C(Nc1cccc2ccccc12)c1nn(C23CC4CC(CC(C4)C2)C3)cc1[N+](=O)[O-] | . | . | 81 | . | . | .
N#CCCN(Cc1cccnc1)C(=O)Nc1ccc(Cl)c(Cl)c1 | . | . | 95 | . | . | .
COc1cc(/C=N/NC(=O)CC2(C)OCCCO2)ccc1OCc1ccccc1 | . | . | . | . | . | .
CC(NC(=O)CN(c1cccc(C(F)(F)F)c1)S(=O)(=O)c1ccc(Cl)c([N+](=O)[O-])c1)c1ccccc1 (stereo unspecified) | 5.8 | . | 50.0 | . | . | .
Cc1c(C(=O)Nc2ccc(F)cc2)oc2ccc(S(=O)(=O)N3CCC4(CC3)OCCO4)cc12 | . | . | . | . | . | .
Cc1nnc(SCC(=O)Nc2ccccc2NC(=O)CSc2nnc(C)s2)s1 | . | . | . | . | . | .
CCCCN(Cc1ccco1)C(=O)c1cc2c(=O)[nH]c3ccc(C)cc3c2s1 | . | . | . | . | . | .
COc1ccc([N+](=O)[O-])cc1N(CC(=O)N(C)C)S(C)(=O)=O | / | . | . | . | . | /
O=C(NCCNc1ccc([N+](=O)[O-])cc1C(F)(F)F)c1ccc(F)cc1 | . | . | 56 | . | . | .
COC(=O)c1ccc(C)c(NC(=O)CN(c2ccc3c(c2)OCO3)S(C)(=O)=O)c1 | . | . | . | . | . | .
CC(C)C(=O)Nc1ccc(C(=O)Nc2nnc(C(C)(C)C)s2)cc1 | / | . | . | . | . | /
CCCCCc1cc(O)c2c(C)cc(=O)oc2c1 | . | . | . | . | . | .
CC(C)(C)[C@H]1C=C(C(N)=O)O[C@@H](OCc2ccc(CO)cc2)C1 | / | . | . | . | . | /
SMILES | bCat KO growth | TNAP inh hi DEA | L major viab | TNAP act hi DEA | TNAP inh noacc | HCT116 PTEN-null
COC(=O)c1ccc(CNC(=O)COC(=O)C2CCC(C(C)(C)C)CC2)cc1 (stereo unspecified) | . | . | . | . | . | .
O=C(NCCCN1CCOCC1)c1ccc(Sc2ccc(F)cc2)c([N+](=O)[O-])c1 | . | . | 100 | . | . | .
COc1ccc2c(C)cc(SCC(=O)NCCN3C(=O)CSC3=O)nc2c1 | . | . | . | . | . | .
Cc1ccc(S(=O)(=O)NNC(=O)c2cc3cc4ccccc4nc3s2)cc1 | . | . | 92 | . | . | .
NC(=O)c1ccc(NC(=O)c2ccc(CN3CCOCC3)cc2)cc1 | . | . | . | . | . | .
Cc1cc2nc(Sc3c([N+](=O)[O-])nc(C)n3Cc3ccccc3)[nH]c2cc1C | 4.6 | . | 93 | . | . | 2.8
CCOc1ccc(CN2CCN(Cc3cc4ccccc4[nH]3)CC2CCO)cc1 (stereo unspecified) | / | . | 79 | . | . | /
Cc1cc(-c2ccccc2)nc2cc(C(=O)NCCCn3ccnc3)nn12 | . | . | . | . | . | .
CCOc1ccc(C2=C(C=C(C#N)C#N)C(c3ccccc3)c3ccccc3O2)cc1 (stereo unspecified) | . | . | . | . | . | .
CCc1ccc(C2CC(c3cccc(Cl)c3)n3nc(N)nc3N2)cc1 (stereo unspecified) | . | . | 54 | . | . | .
COCCn1c(SCc2cc(=O)n3cc(C)ccc3n2)nc2ccccc2c1=O | / | . | . | . | . | /
COc1cc(OC)c(OC)cc1/C=N/Nc1ncnc2c1[nH]c1ccccc12 | 4.2 | . | 61 | . | . | .
O=C1c2cccc3cccc(c23)C(=O)N1CCN1CCN(CC(O)COc2ccccc2)CC1 (stereo unspecified) | . | . | 97 | . | . | .
Cc1ccc(NC(NC(=O)c2cccs2)C(Cl)(Cl)Cl)cc1C (stereo unspecified) | . | . | . | . | . | .
CCN(CC)CCC#CC(O)(c1ccccc1)c1ccccc1 | . | . | . | . | . | .
CCOC(=O)c1cc(NC(=O)Nc2ccc(Br)cc2)c(C)nc1C | / | . | . | . | . | /
O=C1c2ccccc2C(=O)N1CCCCN(C(=O)c1cc([N+](=O)[O-])cc([N+](=O)[O-])c1)c1ccc(Cl)cc1 | . | . | 99 | . | . | .
COc1ccc(-c2cc(C(F)(F)F)n3nc(C(=O)NCCCN4CCOCC4)cc3n2)cc1 | / | . | 57 | . | . | /
Fc1ccccc1NC(=S)N(CCN1CCCCC1)Cc1ccco1 | / | . | . | . | . | /
O=C(Nc1ccc(Cl)cc1)Nc1nnc(-c2ccncc2)s1 | 4.3 | . | . | . | . | 2.1
c1ccc(-c2n[nH]c3c2CCC3)cc1 | . | . | . | . | 73 | .
CC1(C)C2CC=C(/C=N/NC(=O)c3ccc(O)cc3)C1C2 (stereo unspecified) | . | . | 94 | . | . | .
O=C(Nc1ccc2ccccc2c1)NC1CCS(=O)(=O)C1 (stereo unspecified) | / | . | . | . | . | /
COc1ccc2cc(C(=O)C3CCCN(Cc4cnc(C)s4)C3)ccc2c1 (stereo unspecified) | / | . | 79 | . | . | /
COc1ccc(C2=NN(c3ccccc3)C(c3cn(CCC(=O)O)nc3-c3ccccc3)C2)cc1 (stereo unspecified) | / | . | . | . | . | /

Assay outcomes from PubChem.
